Experiment [1] has as its system Plasmodium yoelii. Description: Antimalarial activity against chloroquine-resistant Plasmodium yoelii N-67 infected Swiss mouse assessed as suppression of parasitemia at 100 mg/kg/day, po qd for 4 days measured on day 4. In kind it is functional. The settings on record: N-67, 96 h. A digest of the protocol: (§1)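 Swiss mice infected with P. yoelii N-67 (1 × 10⁵ parasitized RBC, day 0). Test agents were given as aqueous suspensions with a few drops of Tween 80, orally at 100 mg/kg/day, once daily on days 0–3, to groups of five. Parasitaemia was read from thin blood smears on days 4 and 6. Percent suppression was calculated from group means versus untreated controls. Survival and cure were followed to day 30.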

Experiment [2] has as its system Plasmodium yoelii. The experiment in a line: Antimalarial activity against chloroquine-resistant Plasmodium yoelii N-67 infected Swiss mouse assessed as suppression of parasitemia at 100 mg/kg/day, po qd for 4 days measured on day 6. In kind it is functional. The procedure, abridged:
as §1

Experiment [3] deals with Plasmodium yoelii. The experiment in a line: Antimalarial activity against chloroquine-resistant Plasmodium yoelii N-67 infected Swiss mouse assessed as mean survival time at 100 mg/kg/day, po qd for 4 days. The format is functional. The procedure, abridged: as §1
A short description of experiment [4]: Selectivity index, ratio of CC50 for monkey Vero cells to IC50 for chloroquine-sensitive ring stage Plasmodium falciparum 3D7. In kind it is functional. The procedure, abridged:
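Vero cells exposed to dilutions of test agents for 72 h; MTT read-out (modified Mosmann method); CC50 by non-linear regression. Ratio taken against the 3D7 IC50 from SYBR Green-I assay.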

In experiment [5] the test system is Plasmodium yoelii. Description: Inhibition of beta-hematin formation in Plasmodium yoelii infected Swiss mouse plasma using hemin as substrate after 16 hrs by spectrophotometry. The format is functional. The procedure, abridged:
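Plasma taken by cardiac puncture into 2.0% citrate from male Swiss mice (15–20 g) infected with 1 × 10^5 P. yoelii RBCs, at about 50% parasitemia. Mix: 100 mM sodium acetate pH 5.1, 50 µL plasma, 100 µM hemin, compound, in triplicate, 37 °C for 16 h with shaking. Pellet washed in Tris–HCl pH 7.4 with 2.5% SDS. IC50 = 50% inhibition; three experiments in triplicate.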

Experiment [6] concerns Plasmodium falciparum. Description: Antimalarial activity against chloroquine-sensitive ring stage Plasmodium falciparum 3D7 after 72 hrs by SYBR Green-I assay. The format is functional, organism-based. The settings on record: 3D7, 72 h. The procedure, abridged:
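Asynchronous P. falciparum 3D7 culture (over 80% ring stages), 1.0% parasitized cell suspension at 0.8% parasitaemia, incubated with twofold serial dilutions at 37 °C, 5% CO2/air, 72 h. Lysis buffer with 1× SYBR Green-I added, 1 h at 37 °C. Fluorescence read at 485/530 nm excitation/emission. IC50 from triplicate experiments.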

Converted amounts (≈) assume the structure as drawn.

`CCC(C)C1=CC(/C=C/C(=O)c2ccccc2)=CC(=C\NCCNc2ccnc3cc(Cl)ccc23)/C1=O` (centres undefined): the inhibition in vivo at 100 mg/kg/day worked out at 99.6% in experiment [1] and 83.2% in experiment [2]. Moreover, the MST in experiment [3] came out at 14.6 days. Moreover, in experiment [4], the “Ratio CC50/IC50” value is 498.54. The IC50 in experiment [5] worked out at 3.15 µg/mL (≈ 6.15 µM); in experiment [6] it was 0.0136 µg/mL (≈ 0.0266 µM).

As for `COc1ccc(C(=O)/C=C/C2=CC(=C\NCCNc3ccnc4cc(Cl)ccc34)/C(=O)C(C)=C2)cc1`, the “Ratio CC50/IC50” value in experiment [4] was 1137.97. The half-inhibitory concentration (IC50) is 3.01 µg/mL (≈ 6.02 µM) in experiment [5] and 0.0167 µg/mL (≈ 0.0333 µM) in experiment [6].

Take `CC1=CC(/C=C/C(=O)c2ccc(C)cc2)=CC(=C\NCCNc2ccnc3cc(Cl)ccc23)/C1=O`: the inhibition in vivo at 100 mg/kg/day in experiment [1] was 99.8%; in experiment [2] it was 88.7%. The MST in experiment [3] was found to be 17.6 days. Besides, in experiment [4], the “Ratio CC50/IC50” value came to 1034.23. The figures for the 50% inhibitory concentration (IC50) in experiment [5] and in experiment [6] were 2.91 µg/mL (≈ 6.01 µM) and 0.00975 µg/mL (≈ 0.0201 µM), respectively.

`CCC(C)C1=CC(/C=C/C(=O)c2ccc(O)cc2)=CC(=C\NCCCNc2ccnc3cc(Cl)ccc23)/C1=O` (centres undefined): the “Ratio CC50/IC50” value in experiment [4] stood at 486.57. In addition, the results for the IC50 in experiment [5] and in experiment [6] were 2.93 µg/mL (≈ 5.41 µM) and 0.0424 µg/mL (≈ 0.0783 µM), respectively.

For `CC1=CC(/C=C/C(=O)c2ccc(F)cc2)=CC(=C\Nc2ccc(Nc3ccnc4cc(Cl)ccc34)cc2)/C1=O`, the “Ratio CC50/IC50” value in experiment [4] was determined as 407.52. Moreover, the concentration for half-maximal inhibition (IC50) is 3.78 µg/mL (≈ 7.05 µM) in experiment [5] and 0.16 µg/mL (≈ 0.299 µM) in experiment [6].

Take `CCC(C)C1=CC(/C=C/C(=O)c2cccs2)=CC(=C\NCCNc2ccnc3cc(Cl)ccc23)/C1=O` (centres undefined): the inhibition in vivo at 100 mg/kg/day in experiment [1] was found to be 99.4%; in experiment [2], 86.7%. Moreover, in experiment [3], the MST is 18.2 days. Moreover, the “Ratio CC50/IC50” value in experiment [4] was determined as 1373.63. Besides, the concentration for half-maximal inhibition (IC50) in experiment [5] turned out to be 2.62 µg/mL (≈ 5.06 µM); in experiment [6] it was 0.0091 µg/mL (≈ 0.0176 µM).

With `CC1=CC(/C=C/C(=O)c2ccc(O)cc2)=CC(=C\NCCNc2ccnc3cc(Cl)ccc23)/C1=O`, in experiment [4], the “Ratio CC50/IC50” value is on record as 27548.21. Further, the IC50 in experiment [5] was 2.89 µg/mL (≈ 5.95 µM); in experiment [6] it was 0.00363 µg/mL (≈ 0.00747 µM).

In the case of `CC1=CC(/C=C/C(=O)c2ccc(Cl)cc2)=CC(=C\NCCCNc2ccnc3cc(Cl)ccc23)/C1=O`, in experiment [4], the “Ratio CC50/IC50” value is given as 513.99. Further, the IC50 in experiment [5] worked out at 2.9 µg/mL (≈ 5.59 µM); in experiment [6], 0.0429 µg/mL (≈ 0.0827 µM).

For the compound `CCC(C)C1=CC(/C=C/C(=O)c2ccco2)=CC(=C\Nc2ccc(Nc3ccnc4cc(Cl)ccc34)cc2)/C1=O` (centres undefined), the “Ratio CC50/IC50” value in experiment [4] worked out at 678.11. Besides, the values for the IC50 in experiment [5] and in experiment [6] were 3.21 µg/mL (≈ 5.84 µM) and 0.08 µg/mL (≈ 0.145 µM), respectively.

In the case of `CCC(C)C1=CC(/C=C/C(=O)c2ccc(OC)cc2)=CC(=C\NCCCNc2ccnc3cc(Cl)ccc23)/C1=O` (centres undefined), the “Ratio CC50/IC50” value in experiment [4] stood at 549.12. In addition, the half-inhibitory concentration (IC50) in experiment [5] is 6.59 µg/mL (≈ 11.9 µM); in experiment [6] it was 0.0418 µg/mL (≈ 0.0752 µM).

Take `CC1=CC(/C=C/C(=O)c2ccc(F)cc2)=CC(=C\NCCNc2ccnc3cc(Cl)ccc23)/C1=O`: the inhibition in vivo at 100 mg/kg/day in experiment [1] was found to be 99.5%; in experiment [2], 83.5%. The MST in experiment [3] is 15.6 days. Moreover, in experiment [4], the “Ratio CC50/IC50” value turned out to be 1034.23. Besides, the IC50 stood at 2.91 µg/mL (≈ 5.96 µM) in experiment [5] and 0.0109 µg/mL (≈ 0.0222 µM) in experiment [6].

On to `CC1=CC(/C=C/C(=O)c2ccc(Cl)cc2)=CC(=C\NCCNc2ccnc3cc(Cl)ccc23)/C1=O`, for which the “Ratio CC50/IC50” value in experiment [4] came to 3755.43. The values for the IC50 in experiment [5] and in experiment [6] were 2.99 µg/mL (≈ 5.93 µM) and 0.0222 µg/mL (≈ 0.044 µM), respectively.

For `CCC(C)C1=CC(/C=C/C(=O)c2ccco2)=CC(=C\NCCNc2ccnc3cc(Cl)ccc23)/C1=O` (centres undefined), the inhibition in vivo at 100 mg/kg/day in experiment [1] came to 99.5%; in experiment [2], 85.8%. Moreover, the MST in experiment [3] was 17.6 days. Moreover, the “Ratio CC50/IC50” value in experiment [4] turned out to be 1138.22. Further, the figures for the 50% inhibitory concentration (IC50) in experiment [5] and in experiment [6] were 2.89 µg/mL (≈ 5.76 µM) and 0.00709 µg/mL (≈ 0.0141 µM), respectively.

As for `CC(C)(C)C1=CC(/C=C/C(=O)c2ccc(Cl)cc2)=CC(=C\Nc2ccc(Nc3ccnc4cc(Cl)ccc34)cc2)/C1=O`, the “Ratio CC50/IC50” value in experiment [4] was found to be 196.7. Besides, the values for the IC50 in experiment [5] and in experiment [6] were 7.88 µg/mL (≈ 13.3 µM) and 0.38 µg/mL (≈ 0.639 µM), respectively.

Take `CC(C)(C)C1=CC(/C=C/C(=O)c2ccc(Br)cc2)=CC(=C\Nc2ccc(Nc3ccnc4cc(Cl)ccc34)cc2)/C1=O`: the values for the IC50 in experiment [5] and in experiment [6] were 13.9 µg/mL (≈ 21.8 µM) and more than 0.1 µg/mL, respectively.

As a reminder, the inhibition in vivo is the change of the read-out against control, counted positive when it falls. The term IC50 denotes the midpoint of a concentration-inhibition curve.

(Values after ChEMBL document CHEMBL2021766, “Antiplasmodial activity of novel keto-enamine chalcone-chloroquine based hybrid pharmacophores” (Bioorg Med Chem, 2012).)
